The source of these data is ChEMBL document CHEMBL3745621, “Synthesis and evaluation of gallocyanine dyes as potential agents for the treatment of Alzheimer's disease and related neurodegenerative tauopathies” (Eur J Med Chem, 2016).

Calls of active or inactive are those of the source. The calls are words filed in the database; no cut-off is given here.

Dickkopf-related protein 1/Lrp6 (Mus musculus), sequence (O88572 whole entry, looked up, one chain of several): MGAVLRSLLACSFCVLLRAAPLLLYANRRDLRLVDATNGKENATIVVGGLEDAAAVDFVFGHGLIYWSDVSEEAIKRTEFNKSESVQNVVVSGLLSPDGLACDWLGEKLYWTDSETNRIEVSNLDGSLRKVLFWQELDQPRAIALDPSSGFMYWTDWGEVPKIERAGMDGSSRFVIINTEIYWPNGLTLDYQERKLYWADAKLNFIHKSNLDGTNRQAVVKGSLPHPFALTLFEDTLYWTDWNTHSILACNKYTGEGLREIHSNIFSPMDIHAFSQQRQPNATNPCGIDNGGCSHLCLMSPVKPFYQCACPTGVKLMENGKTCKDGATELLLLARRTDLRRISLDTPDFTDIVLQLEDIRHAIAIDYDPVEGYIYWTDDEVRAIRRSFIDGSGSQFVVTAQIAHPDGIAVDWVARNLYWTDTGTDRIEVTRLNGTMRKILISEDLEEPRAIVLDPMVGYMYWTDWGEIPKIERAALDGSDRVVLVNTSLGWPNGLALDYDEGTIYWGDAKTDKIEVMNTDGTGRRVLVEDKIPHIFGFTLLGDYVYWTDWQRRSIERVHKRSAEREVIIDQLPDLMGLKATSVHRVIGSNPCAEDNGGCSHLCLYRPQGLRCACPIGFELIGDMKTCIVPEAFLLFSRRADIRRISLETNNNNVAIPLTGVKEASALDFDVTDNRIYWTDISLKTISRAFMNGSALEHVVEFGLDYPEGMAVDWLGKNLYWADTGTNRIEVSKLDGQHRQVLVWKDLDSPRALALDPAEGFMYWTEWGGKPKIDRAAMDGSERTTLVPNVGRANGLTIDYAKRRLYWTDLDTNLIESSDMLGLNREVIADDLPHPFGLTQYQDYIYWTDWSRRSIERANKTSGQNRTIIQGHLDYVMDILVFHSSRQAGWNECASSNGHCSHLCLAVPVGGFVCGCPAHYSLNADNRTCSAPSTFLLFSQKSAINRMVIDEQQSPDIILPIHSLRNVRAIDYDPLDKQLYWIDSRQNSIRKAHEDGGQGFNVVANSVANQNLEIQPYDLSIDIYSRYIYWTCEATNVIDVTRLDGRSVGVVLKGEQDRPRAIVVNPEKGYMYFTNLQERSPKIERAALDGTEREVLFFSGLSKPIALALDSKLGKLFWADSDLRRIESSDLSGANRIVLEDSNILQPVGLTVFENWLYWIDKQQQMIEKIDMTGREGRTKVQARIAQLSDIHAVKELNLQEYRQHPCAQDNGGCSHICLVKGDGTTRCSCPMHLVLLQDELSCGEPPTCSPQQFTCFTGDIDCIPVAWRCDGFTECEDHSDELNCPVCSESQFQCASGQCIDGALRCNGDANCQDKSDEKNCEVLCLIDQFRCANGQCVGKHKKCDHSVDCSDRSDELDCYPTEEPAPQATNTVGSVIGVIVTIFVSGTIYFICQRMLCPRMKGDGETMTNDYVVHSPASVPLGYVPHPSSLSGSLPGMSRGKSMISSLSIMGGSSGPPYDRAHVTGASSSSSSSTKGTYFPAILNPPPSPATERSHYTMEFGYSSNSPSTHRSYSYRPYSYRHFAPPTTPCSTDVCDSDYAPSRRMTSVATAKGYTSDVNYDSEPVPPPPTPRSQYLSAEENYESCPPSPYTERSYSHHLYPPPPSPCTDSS
Dickkopf-related protein 1/Low-density lipoprotein receptor-related protein 6 (Homo sapiens), sequence (O75581 20-1613 partner limits assumed): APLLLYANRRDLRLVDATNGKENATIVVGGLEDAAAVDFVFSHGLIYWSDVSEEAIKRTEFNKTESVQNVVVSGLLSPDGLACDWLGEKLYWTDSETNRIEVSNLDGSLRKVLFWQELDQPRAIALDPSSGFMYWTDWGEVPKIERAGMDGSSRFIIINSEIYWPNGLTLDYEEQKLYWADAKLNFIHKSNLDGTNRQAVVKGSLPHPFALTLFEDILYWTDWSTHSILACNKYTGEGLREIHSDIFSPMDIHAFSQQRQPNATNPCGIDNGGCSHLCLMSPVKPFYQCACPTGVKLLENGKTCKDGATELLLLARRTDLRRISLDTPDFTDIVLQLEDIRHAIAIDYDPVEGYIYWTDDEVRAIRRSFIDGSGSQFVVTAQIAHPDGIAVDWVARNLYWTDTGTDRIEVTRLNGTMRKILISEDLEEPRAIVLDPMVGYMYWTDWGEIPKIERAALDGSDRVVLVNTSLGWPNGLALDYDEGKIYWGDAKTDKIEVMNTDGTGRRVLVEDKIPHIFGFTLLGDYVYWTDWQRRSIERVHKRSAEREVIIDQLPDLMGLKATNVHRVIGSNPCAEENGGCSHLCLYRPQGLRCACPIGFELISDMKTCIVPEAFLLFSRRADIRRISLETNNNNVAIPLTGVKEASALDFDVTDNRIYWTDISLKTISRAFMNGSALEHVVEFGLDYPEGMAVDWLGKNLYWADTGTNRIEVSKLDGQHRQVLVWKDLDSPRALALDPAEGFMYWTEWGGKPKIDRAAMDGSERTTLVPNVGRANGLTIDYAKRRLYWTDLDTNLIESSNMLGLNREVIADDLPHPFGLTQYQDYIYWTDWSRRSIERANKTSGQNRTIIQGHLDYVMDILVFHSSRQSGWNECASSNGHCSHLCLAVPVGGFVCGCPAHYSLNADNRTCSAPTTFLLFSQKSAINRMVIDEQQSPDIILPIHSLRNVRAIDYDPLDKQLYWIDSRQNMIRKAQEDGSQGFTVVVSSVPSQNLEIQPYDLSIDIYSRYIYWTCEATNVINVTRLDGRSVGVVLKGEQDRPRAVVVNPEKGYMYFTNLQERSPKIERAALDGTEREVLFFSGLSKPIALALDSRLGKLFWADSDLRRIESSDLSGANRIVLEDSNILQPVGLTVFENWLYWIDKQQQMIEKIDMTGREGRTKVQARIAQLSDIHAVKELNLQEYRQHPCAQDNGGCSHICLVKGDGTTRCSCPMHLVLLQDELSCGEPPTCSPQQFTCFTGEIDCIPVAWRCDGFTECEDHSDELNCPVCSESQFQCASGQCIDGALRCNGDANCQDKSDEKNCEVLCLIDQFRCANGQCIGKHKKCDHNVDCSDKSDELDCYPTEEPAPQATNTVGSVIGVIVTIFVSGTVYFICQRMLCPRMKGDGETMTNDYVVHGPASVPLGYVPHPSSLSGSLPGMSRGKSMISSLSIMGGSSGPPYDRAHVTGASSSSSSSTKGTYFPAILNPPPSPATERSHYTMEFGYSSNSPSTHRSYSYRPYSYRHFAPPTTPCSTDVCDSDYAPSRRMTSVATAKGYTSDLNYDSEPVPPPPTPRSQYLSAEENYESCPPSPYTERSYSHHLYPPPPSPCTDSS
Dickkopf-related protein 1/Low-density lipoprotein receptor-related protein 6 (Homo sapiens), sequence (O94907 32-266 limits assumed): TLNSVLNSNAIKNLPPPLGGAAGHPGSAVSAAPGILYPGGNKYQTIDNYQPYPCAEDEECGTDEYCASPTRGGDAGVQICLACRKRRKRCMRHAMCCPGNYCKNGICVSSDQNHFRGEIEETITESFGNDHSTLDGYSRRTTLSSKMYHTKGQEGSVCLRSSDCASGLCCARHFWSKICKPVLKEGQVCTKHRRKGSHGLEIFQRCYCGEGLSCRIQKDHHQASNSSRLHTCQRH

Test system in one data set: not listed separately
Description: Cytotoxicity against mouse primary cortical neurons assessed viable cells at 100 uM after 24 hrs by MTT assay. It is filed as cell-based, Cerebral cortex neuron. As to conditions: cerebral cortex neuron, 24 h, 100 µM. The gist of the method: (§1)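 Primary mouse cortical neurons seeded at 25,000 or 15,000 cells/well and grown 6 days at 37 °C, 5% CO2. Test compound was then added in fresh medium (final DMSO 0.1%) for 24 h at 37 °C. MTT (2.5 mg/ml in PBS) was added for 4 h. Formazan was extracted with isopropanol/HCl and absorbance read at 545 nm. Read-out is % viable cells.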
On the technique in general: Tetrazolium dyes change colour on reduction, which living cells bring about.
Take `CN(C)c1ccc2nc3c(C(=O)O)cc(=O)c(O)c-3oc2c1` [listing 1 of 3 here]: the Activity was 100%.

The same data set, now with this note: primary cortical neurons, read-out: Activity.
Regarding `CN(C)c1ccc2nc3c(O)cc(=O)cc-3oc2c1`, the viability at 24 h, 100 µM worked out at 100%.
Still for that read-out and setting: the figure for `CCOC(=O)c1cc(O)c(O)c2oc3cc(=[N+](C)C)ccc-3nc12` is 100%; for `CN(C)c1ccc2nc3ccc(=O)c(O)c-3oc2c1` it is 100%.
On the same count and under the same terms, the same measure for `Cc1cc(=O)cc2oc3cc(N(C)C)ccc3nc1-2`: 100%.
Still for that read-out and setting: the figure for `CCCCOC(=O)c1cc(=O)c(O)c2oc3cc(N(CCC)CCC)ccc3nc1-2` is 100%; for `COC(=O)c1cc(=O)c(O)c2oc3cc(N(C)C)ccc3nc1-2` it is 100%; for `CC(C)OC(=O)c1cc(=O)c(O)c2oc3cc(N(C)C)ccc3nc1-2` it is 100%.
As to `CCOC(=O)c1cc(O)c(O)c(O)c1` [ETHYLGALLATE], the viability at 24 h, 100 µM worked out at 100%.
Still for that read-out and setting: the same measure for `CN(C)c1ccc2nc3c(C(=O)OCc4ccccc4)cc(=O)c(O)c-3oc2c1`: 100%; for `CCCCOC(=O)c1cc(=O)c(O)c2oc3cc(N(C)C)ccc3nc1-2`: 100%; for `CCCCCCOC(=O)c1cc(O)c(O)c2oc3cc(=[N+](C)C)ccc-3nc12`: 100%.
The same measure, in the same setting: the figure for `CN(C)c1ccc2nc3c(C(=O)O)cc(=O)c(O)c-3oc2c1` [listing 2 of 3 here] is 100%; for `CCCCCCOC(=O)c1cc(=O)c(O)c2oc3cc(N(C)C)ccc3nc1-2` it is 100%; for `CCCN(CCC)c1ccc2nc3c(C(=O)OC)cc(=O)c(O)c-3oc2c1` it is 100%.
On the same count and under the same terms, the same measure for `CCOC(=O)c1cc(=O)c(O)c2oc3cc(N(C)C)ccc3nc1-2`: 100%; for `COCCOC(=O)c1cc(O)c(O)c2oc3cc(=[N+](C)C)ccc-3nc12`: 100%.
Consider `CCCCOC(=O)c1cc(O)c(O)c2oc3cc(=[N+](C)C)ccc-3nc12`, for which the viability at 24 h, 100 µM was found to be 100%.
Still for that read-out and setting: the figure for `COCCOC(=O)c1cc(=O)c(O)c2oc3cc(N(C)C)ccc3nc1-2` is 100%.

For another data set, the target named is T1, Dickkopf-related protein 1 (Mus musculus, UniProt O54908).
T1 sequence (O54908 whole entry): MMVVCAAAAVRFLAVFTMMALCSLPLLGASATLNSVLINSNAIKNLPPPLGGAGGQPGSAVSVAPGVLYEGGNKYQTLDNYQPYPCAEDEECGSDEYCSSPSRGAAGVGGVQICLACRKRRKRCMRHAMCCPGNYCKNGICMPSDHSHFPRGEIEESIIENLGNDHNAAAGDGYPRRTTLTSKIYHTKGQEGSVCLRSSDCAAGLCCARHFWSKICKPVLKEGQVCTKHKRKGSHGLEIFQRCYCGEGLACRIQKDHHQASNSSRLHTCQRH
Description: Inhibition of mouse DKK1 assessed as inhibition of DKK1-alkaline phophatase binding to LRP5 transfected in HEK293 cells. It is filed as cell-based.
Settings: not given
A word on the IC50: it is the concentration that inhibits the measured activity by half. In the case of `CN(C)c1ccc2nc3c(C(=O)O)cc(=O)c(O)c-3oc2c1` [listing 2 of 3 here], the half-maximal inhibitory concentration (IC50) was determined as 3 µM.

The next data set addresses Dickkopf-related protein 1/Lrp6 (Mus musculus) (UniProt O54908+O88572). Description: Inhibition of DKK1-LRP6 interactions in mouse cortical neurons assessed as inhibition of prostaglandinJ2-induced tau phosphorylation at Ser396 residue at 10 uM for 1 hr by western bloting.
Settings: not given
The procedure, abridged:
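Primary mouse cortical neurons treated 1 h at 37 °C with 20 µM PGJ2 plus compound or DMSO. Lysed at 4 °C in Tris/NaCl/EDTA/Triton buffer, pH 7.6, with protease and phosphatase inhibitors; protein measured by Bradford. SDS-PAGE western blot probed with anti-pSer396 tau (1:1000, overnight, 4 °C) and anti-actin; ECL detection. Densitometry normalized to actin; three independent experiments, mean SD.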
(A western blot detects proteins with antibodies after separation by electrophoresis.)
`CN(C)c1ccc2nc3ccc(=O)c(O)c-3oc2c1`: the inhibition entry was “Active”.
Same read-out and setting: the same measure for `COC(=O)c1cc(=O)c(O)c2oc3cc(N(C)C)ccc3nc1-2`: “Active”; for `CC(C)OC(=O)c1cc(=O)c(O)c2oc3cc(N(C)C)ccc3nc1-2`: “Active”; for `CN(C)c1ccc2nc3c(C(=O)OCc4ccccc4)cc(=O)c(O)c-3oc2c1`: “Active”.
Same read-out and setting: the same measure for `CCCCOC(=O)c1cc(=O)c(O)c2oc3cc(N(C)C)ccc3nc1-2`: “Active”; for `CCCCCCOC(=O)c1cc(=O)c(O)c2oc3cc(N(C)C)ccc3nc1-2`: “Active”; for `CCOC(=O)c1cc(=O)c(O)c2oc3cc(N(C)C)ccc3nc1-2`: “Active”.
Same read-out and setting: the same measure for `CN(C)c1ccc2nc3c(C(=O)O)cc(=O)c(O)c-3oc2c1` [listing 3 of 3 here]: “Active”; for `COCCOC(=O)c1cc(=O)c(O)c2oc3cc(N(C)C)ccc3nc1-2`: “Active”.

A further data set concerns the target Dickkopf-related protein 1/Low-density lipoprotein receptor-related protein 6 (Homo sapiens) (UniProt O94907+O75581). Description: Inhibition of DKK1/LRP6 (unknown origin) expressed in HEK293 cells assessed as inhibition of DKK1/LRP6 interaction at 100 uM after 2 hrs by immunofluorescence method. The class given is cell-based.
Settings: not given
The gist of the method:
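HEK-293 cells stably overexpressing LRP6, sub-confluent, incubated 2 h at 4 °C with DKK1 conditioned medium plus compound or DMSO. Fixed in 3% paraformaldehyde, blocked in PBS/0.1% BSA, stained with rabbit anti-DKK1 and Alexa488 secondary; DAPI nuclei. Surface DKK1 fluorescence quantified over 750 cells as % DKK1 binding; three independent experiments in duplicate.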
On to `CN(C)c1ccc2nc3c(O)cc(=O)cc-3oc2c1`, for which the inhibition result was “Active”.
As to `CCOC(=O)c1cc(O)c(O)c2oc3cc(=[N+](C)C)ccc-3nc12`, the inhibition entry was “Active”.
Same read-out and setting: the entry for `CN(C)c1ccc2nc3ccc(=O)c(O)c-3oc2c1` is “Active”; for `Cc1cc(=O)cc2oc3cc(N(C)C)ccc3nc1-2` it is “Active”; for `CCCCOC(=O)c1cc(=O)c(O)c2oc3cc(N(CCC)CCC)ccc3nc1-2` it is “Active”.
On the same count and under the same terms, the same measure for `COC(=O)c1cc(=O)c(O)c2oc3cc(N(C)C)ccc3nc1-2`: “Active”.
On to `CC(C)OC(=O)c1cc(=O)c(O)c2oc3cc(N(C)C)ccc3nc1-2`, for which the inhibition result is “Active”.
Regarding `CCOC(=O)c1cc(O)c(O)c(O)c1` [ETHYLGALLATE], the inhibition result is “Active”.
Still for that read-out and setting: the entry for `CN(C)c1ccc2nc3c(C(=O)OCc4ccccc4)cc(=O)c(O)c-3oc2c1` is “Active”; for `CCCCOC(=O)c1cc(=O)c(O)c2oc3cc(N(C)C)ccc3nc1-2` it is “Active”; for `CCCCCCOC(=O)c1cc(O)c(O)c2oc3cc(=[N+](C)C)ccc-3nc12` it is “Active”.
The same measure, in the same setting: the same measure for `CCCCCCOC(=O)c1cc(=O)c(O)c2oc3cc(N(C)C)ccc3nc1-2`: “Active”; for `CCCN(CCC)c1ccc2nc3c(C(=O)OC)cc(=O)c(O)c-3oc2c1`: “Active”; for `CCOC(=O)c1cc(=O)c(O)c2oc3cc(N(C)C)ccc3nc1-2`: “Active”.
Take `COCCOC(=O)c1cc(O)c(O)c2oc3cc(=[N+](C)C)ccc-3nc12`: the inhibition result was “Active”.
The same measure, in the same setting: the entry for `CN(C)c1ccc2nc3c(C(=O)O)cc(=O)c(O)c-3oc2c1` [listing 3 of 3 here] is “Active”; for `CCCCOC(=O)c1cc(O)c(O)c2oc3cc(=[N+](C)C)ccc-3nc12` it is “Active”; for `COCCOC(=O)c1cc(=O)c(O)c2oc3cc(N(C)C)ccc3nc1-2` it is “Active”.

Test system in a further data set: not listed separately
Description: Cytotoxicity against mouse primary cortical neurons assessed as viable cells at 10 uM after 24 hrs by MTT assay. It is filed as cell-based, Cerebral cortex neuron. As to conditions: cerebral cortex neuron, 24 h, 10 µM. The procedure, abridged: as §1
Consider `CN(C)c1ccc2nc3c(C(=O)O)cc(=O)c(O)c-3oc2c1` [listing 1 of 3 here], for which the Activity was found to be 100%.

Still in this data set, the particulars now being: primary cortical neurons, read-out: Activity.
For the compound `CN(C)c1ccc2nc3c(O)cc(=O)cc-3oc2c1`, the viability at 24 h, 10 µM was found to be 100%.
The same measure, in the same setting: the same measure for `CCOC(=O)c1cc(O)c(O)c2oc3cc(=[N+](C)C)ccc-3nc12`: 100%; for `CN(C)c1ccc2nc3ccc(=O)c(O)c-3oc2c1`: 100%.
Same read-out and setting: the figure for `Cc1cc(=O)cc2oc3cc(N(C)C)ccc3nc1-2` is 100%; for `CCCCOC(=O)c1cc(=O)c(O)c2oc3cc(N(CCC)CCC)ccc3nc1-2` it is 100%.
Same read-out and setting: the same measure for `COC(=O)c1cc(=O)c(O)c2oc3cc(N(C)C)ccc3nc1-2`: 100%; for `CC(C)OC(=O)c1cc(=O)c(O)c2oc3cc(N(C)C)ccc3nc1-2`: 100%.
As to `CCOC(=O)c1cc(O)c(O)c(O)c1` [ETHYLGALLATE], the viability at 24 h, 10 µM stood at 100%.
Same read-out and setting: the same measure for `CN(C)c1ccc2nc3c(C(=O)OCc4ccccc4)cc(=O)c(O)c-3oc2c1`: 100%; for `CCCCOC(=O)c1cc(=O)c(O)c2oc3cc(N(C)C)ccc3nc1-2`: 100%; for `CCCCCCOC(=O)c1cc(O)c(O)c2oc3cc(=[N+](C)C)ccc-3nc12`: 100%.
Still for that read-out and setting: the figure for `CN(C)c1ccc2nc3c(C(=O)O)cc(=O)c(O)c-3oc2c1` [listing 2 of 3 here] is 100%; for `CCCCCCOC(=O)c1cc(=O)c(O)c2oc3cc(N(C)C)ccc3nc1-2` it is 100%.
Turning to `CCCN(CCC)c1ccc2nc3c(C(=O)OC)cc(=O)c(O)c-3oc2c1`, the viability at 24 h, 10 µM was found to be 100%.
On the same count and under the same terms, the figure for `CCOC(=O)c1cc(=O)c(O)c2oc3cc(N(C)C)ccc3nc1-2` is 100%.
The same measure, in the same setting: the same measure for `COCCOC(=O)c1cc(O)c(O)c2oc3cc(=[N+](C)C)ccc-3nc12`: 100%; for `CCCCOC(=O)c1cc(O)c(O)c2oc3cc(=[N+](C)C)ccc-3nc12`: 100%.
The same measure, in the same setting: the same measure for `COCCOC(=O)c1cc(=O)c(O)c2oc3cc(N(C)C)ccc3nc1-2`: 100%.
